Results collected from several papers.
Protocols differ between the studies behind these lines.
Target: Phosphorylase b kinase gamma catalytic chain, skeletal muscle/heart isoform (PHKG1, Homo sapiens, UniProt Q16816)

| SMILES | assay | conditions | quantity | value |
| --- | --- | --- | --- | --- |
| CC/C(=N\NC(=O)NCc1cccc(O)c1)c1ccc(O)c(C)c1O | enzyme activity, inhibitor | 0.1 µM | inhibition | -1.8% |
| CCCCNc1ncc2c(-c3ccc(F)cc3)nn(C[C@H]3CC[C@H](N)CC3)c2n1 | target engagement in cells, inhibitor, chemoproteomics | 20 mM | inhibition | 26.4% |
| COc1cc2ncnc(Nc3ccc(Oc4ccccc4)cc3C)c2cc1OC | enzyme activity, inhibitor | 1 µM | inhibition | -1% |
| CCCS(=O)(=O)Nc1ccc(F)c(C(=O)c2c[nH]c3ncc(-c4ccc(Cl)cc4)cc23)c1F | enzyme activity, inhibitor | 1 µM | inhibition | < 20% |
| COc1cc(Cl)c(C(=O)N[C@@H](CN[C@H]2CC[C@@H](N)CC2)Cc2ccc(C#N)cc2)cc1-c1ccc(CN[C@H](C)c2ccc(C)cc2)o1 | enzyme activity, inhibitor | 1 µM | remaining activity | 68% |
| Nc1nc(Nc2ccccc2)sc1C(=O)c1c(F)cccc1F | enzyme activity, inhibitor | 10 µM | remaining activity | 88% |
| CNCc1ccccc1-c1csc([C@H](C)Nc2nc(C)nc3cc(OC)c(OC)cc23)c1 | cell-free assay, competition with immobilised ligand | 1 µM | remaining binding | 87% |
| N#CCCc1ccc2c(c1)-c1[nH]c3ccc([N+](=O)[O-])cc3c1CC(=O)N2 | cell-free assay | 0.5 µM | remaining signal | 7.72% |
| O=C(Nc1cnn(-c2csc(C(=O)NC3COC3)c2)c1)Nc1ccccc1Cl | enzyme activity, inhibitor | 5 µM | remaining activity | 102% |
| CN(C)C(=O)Cn1cc(-c2nc([C@@](C)(c3ccc(-c4cnc(N)nc4)cc3)C3CC3)no2)cn1 | cell-free assay, competition with immobilised ligand | 1 µM | remaining binding | 77% |
| Oc1cccc(-c2nc(N3CCOCC3)c3oc4ncccc4c3n2)c1 | enzyme activity, inhibitor | 10 µM | remaining activity | 84% |
| CCCOc1ccc([C@H]2[C@H](C(=O)O)[C@@H](c3ccc4c(c3)OCO4)CN2CC(=O)Nc2c(CC)cccc2CC)cc1 | cell-free assay, competition with immobilised ligand | 1 µM | remaining binding | 99% |
| CC(C)(C)c1nc(-c2cccc(NS(=O)(=O)c3c(F)cccc3F)c2F)c(-c2ccnc(N)n2)s1 | enzyme activity, inhibitor, radiometric | 1 µM | remaining activity | 97% |
| Cc1c(C(=O)O)cc(-c2ccc(C3CCNCC3)cc2)c2ccc(-c3ccc(C(F)(F)F)cc3)cc12 | cell-free assay, competition with immobilised ligand | 1 µM | remaining binding | 100% |
| Cc1sc(C(=O)NC2COC2)cc1-n1cc(NC(=O)Nc2c(F)cccc2Cl)cn1 | enzyme activity, inhibitor | 10 µM | remaining activity | 84% |
| CC(C)(O)[C@H]1CC[C@H](Nc2ccc3ncc(-c4cccc(C(F)(F)F)c4)n3n2)CC1 | enzyme activity, inhibitor | 1 µM | remaining activity | 84.1% |
| CS(=O)(=O)c1cc(C2(NC(=O)c3cncc4c3cnn4-c3ccc(F)cc3)CC2)ccn1 | cell-free assay, competition with immobilised ligand | 1 µM | remaining binding | 78% |
| FC(F)c1nc2ccccc2n1-c1nc(N2CCOCC2)nc(N2CCOCC2)n1 | enzyme activity, inhibitor | 10 µM | remaining activity | 94% |
| O=C(Nc1cnc(Oc2ccc(F)cc2)nc1)N1CCc2ncccc2[C@@H]1c1ccc(F)cc1 | cell-free assay, competition with immobilised ligand | 1 µM | remaining binding | 100% |
| c1ccc(CNc2nc(N3CCOc4ccccc43)nc3c2CCCC3)cc1 | target engagement in cells, inhibitor, chemoproteomics | 20 mM | inhibition | 2% |
